The results in this text go back to ChEMBL document CHEMBL1127802, “Selective inhibitors of monoamine oxidase. 2. Arylamide SAR” (J Med Chem, 1994).

As a reminder, the inhibition is how much of the control response was suppressed. Usually IC50 stands for the concentration that inhibits the measured activity by half. A lower IC50 goes with higher potency.

Series [1] concerns the target T1, MAO B (monoamine oxidase B) (Rattus norvegicus, UniProt P19643).
T1 sequence (P19643 whole entry): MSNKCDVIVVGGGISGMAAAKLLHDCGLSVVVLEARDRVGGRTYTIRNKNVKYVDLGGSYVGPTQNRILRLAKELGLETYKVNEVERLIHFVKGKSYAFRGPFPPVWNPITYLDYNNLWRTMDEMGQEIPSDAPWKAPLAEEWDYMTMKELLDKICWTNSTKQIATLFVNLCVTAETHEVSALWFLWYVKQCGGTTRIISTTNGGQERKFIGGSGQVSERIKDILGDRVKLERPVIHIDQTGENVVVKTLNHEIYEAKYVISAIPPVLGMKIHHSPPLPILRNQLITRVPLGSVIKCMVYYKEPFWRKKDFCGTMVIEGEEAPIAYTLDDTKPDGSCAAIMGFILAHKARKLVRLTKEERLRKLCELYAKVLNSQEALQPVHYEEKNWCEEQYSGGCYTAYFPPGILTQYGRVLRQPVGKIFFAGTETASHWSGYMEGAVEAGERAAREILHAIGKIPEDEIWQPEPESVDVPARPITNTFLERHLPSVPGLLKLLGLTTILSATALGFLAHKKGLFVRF
Kind of series: Inhibitory activity against monoamine oxidase B (MAO B) from rat brain using a radiometric procedure with [14C]- phenethylamine atb 10 uM. The following applies: rat brain monoamine oxidase B preparation, probe [14C]-phenethylamine. Put shortly:
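Rat brain mitochondrial MAO extract preincubated ± inhibitor 15 min at 37 °C in 50 mM potassium phosphate pH 7.4. […] Blanks contained 2 mM pargyline. Stopped with HCl, products extracted into ethyl acetate/toluene, scintillation counted. Triplicates. IC50 from mean % inhibition vs log concentration plot.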

Series [2] concerns the target T2, Amine oxidase [flavin-containing] A (Rattus norvegicus, UniProt P21396).
T2 sequence (P21396 whole entry): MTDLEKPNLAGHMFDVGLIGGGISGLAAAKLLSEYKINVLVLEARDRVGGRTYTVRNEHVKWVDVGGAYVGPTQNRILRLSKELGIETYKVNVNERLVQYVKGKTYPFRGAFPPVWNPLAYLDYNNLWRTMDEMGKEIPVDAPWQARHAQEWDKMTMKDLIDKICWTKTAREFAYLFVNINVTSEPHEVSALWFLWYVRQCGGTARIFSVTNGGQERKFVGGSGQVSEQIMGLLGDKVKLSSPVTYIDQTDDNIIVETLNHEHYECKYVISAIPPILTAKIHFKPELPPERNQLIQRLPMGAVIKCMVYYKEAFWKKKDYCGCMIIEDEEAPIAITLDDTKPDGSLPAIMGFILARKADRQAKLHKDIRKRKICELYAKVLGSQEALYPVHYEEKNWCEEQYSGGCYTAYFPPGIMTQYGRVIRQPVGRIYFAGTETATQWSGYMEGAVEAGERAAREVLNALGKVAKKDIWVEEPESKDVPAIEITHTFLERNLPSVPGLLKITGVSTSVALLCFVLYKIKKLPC
Kind of series: Inhibitory activity against monoamine oxidase A (MAO A) from rat brain using a radiometric procedure with [3H]- serotonin. Put shortly:
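Rat brain mitochondrial MAO extract was preincubated with or without inhibitor for 15 min at 37 °C in 50 mM potassium phosphate, pH 7.4. […] Blanks contained 2 mM pargyline. Reactions were stopped with HCl, products extracted into ethyl acetate/toluene and counted by scintillation. Triplicates were averaged as % inhibition, and IC50 was taken from % inhibition vs log concentration.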

Turning to `CC(=O)Nc1ccc2c(c1)[nH]c1ccccc12`, in series [1], the inhibition at 10 uM stood at 38%. The compound further had an IC50 in series [2] of 43 nM.
